From ChEMBL document CHEMBL1649384, “Synthesis and antiproliferative activity of novel symmetrical alkylthio- and alkylseleno-imidocarbamates” (Eur J Med Chem, 2011)

Legend:
[1] = system: MCF7; assay: Cytotoxicity against human MCF7 cells after 72 hrs by MTT assay; format: functional; conditions: MCF7, 72 h
How it was run: (§1)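 Cells seeded per well: Hep-G2 1×10⁴, HT-29 4×10³, K-562 4×10³, MCF-7 1.2×10⁴, MCF-10A 7×10³, PC-3 2×10³. MCF-10A were grown in supplemented MEBM at 37 °C, 5% CO₂. Five concentrations were tested between 0.01 and 100, with 72 h exposure. Formazan was read by A590. GI₅₀ was taken relative to untreated controls, from at least three independent experiments.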

[2] = system: HT-29; assay: Cytotoxicity against human HT-29 cells after 72 hrs by MTT assay; format: functional; conditions: HT-29, 72 h; for CC50: read-out: LC50 (the source's name); how it was run: as §1
[3] = system: K562; assay: Cytotoxicity against human K562 cells after 72 hrs by MTT assay; format: functional; conditions: K562, 72 h; for CC50: read-out: LC50 (the source's name); how it was run: as §1
[4] = system: HepG2; assay: Cytotoxicity against human HepG2 cells after 72 hrs by MTT assay; format: functional; conditions: HepG2, 72 h; for CC50: read-out: LC50 (the source's name); how it was run: as §1
[5] = system: PC-3; assay: Cytotoxicity against human PC3 cells after 72 hrs by MTT assay; format: functional; conditions: PC-3, 72 h; for CC50: read-out: LC50 (the source's name); how it was run: as §1
[6] = Cytotoxicity against human MCF10A cells after 72 hrs by MTT assay; format: cell-based, MCF-10A; conditions: for GI50 at 72 h: MCF10A cells; for LC50 / TGI: mcf-10a, 72 h; how it was run: as §1

Structure (SMILES)	GI50 [1]	LC50 [1]	TGI [1]	GI50 [2]	TGI [2]	CC50 [2]	GI50 [3]	TGI [3]	CC50 [3]	GI50 [4]	TGI [4]	CC50 [4]	GI50 [5]	TGI [5]	CC50 [5]	GI50 at 72 h [6]	LC50 [6]	TGI [6]
CS/C(=N\C(=O)c1ccno1)NC(=O)c1ccno1	77.8 µM	> 100 µM	> 100 µM	> 100 µM	> 100 µM	> 100 µM	> 100 µM	> 100 µM	> 100 µM	> 100 µM	> 100 µM	> 100 µM	99.2 µM	> 100 µM	> 100 µM	16.9 µM	> 100 µM	> 100 µM
CS/C(=N\C(=O)c1cccs1)NC(=O)c1cccs1	44.5 µM	> 100 µM	89 µM	77.9 µM	> 100 µM	> 100 µM	72.6 µM	> 100 µM	> 100 µM	> 100 µM	> 100 µM	> 100 µM	39 µM	98.2 µM	> 100 µM	19.7 µM	90.5 µM	55.1 µM
CS/C(=N\C(=O)c1ccc2c(c1)OCO2)NC(=O)c1ccc2c(c1)OCO2	24.6 µM	94.8 µM	59.7 µM	46.4 µM	> 100 µM	> 100 µM	68 µM	> 100 µM	> 100 µM	61.4 µM	> 100 µM	> 100 µM	28.7 µM	54.5 µM	80.4 µM	1.01 µM	9.05 µM	5.03 µM
O=C(/N=C(/NC(=O)c1cccs1)[Se]Cc1ccccc1)c1cccs1	72.5 µM	> 100 µM	> 100 µM	55.1 µM	> 100 µM	> 100 µM	29.5 µM	58.5 µM	87.4 µM	34.7 µM	58.1 µM	81.5 µM	49.9 µM	> 100 µM	> 100 µM	72.5 µM	> 100 µM	> 100 µM
O=C(/N=C(/NC(=O)c1csc([N+](=O)[O-])c1)[Se]Cc1ccccc1)c1csc([N+](=O)[O-])c1	24.4 µM	83.8 µM	54.1 µM	9.25 µM	> 100 µM	> 100 µM	23.5 µM	55.8 µM	88.2 µM	34.1 µM	62.8 µM	91.6 µM	35.9 µM	69.2 µM	> 100 µM	24.4 µM	83.76 µM	54.1 µM
O=C(/N=C(/NC(=O)c1ccc2c(c1)OCO2)[Se]Cc1ccccc1)c1ccc2c(c1)OCO2	55.3 µM	> 100 µM	> 100 µM	57.3 µM	> 100 µM	> 100 µM	97.8 µM	> 100 µM	> 100 µM	> 100 µM	> 100 µM	> 100 µM	> 100 µM	> 100 µM	> 100 µM	55.3 µM	> 100 µM	> 100 µM
CS/C(=N\C(=O)c1cc(-c2ccccc2)nc2ccccc12)NC(=O)c1cc(-c2ccccc2)nc2ccccc12	43.1 µM	> 100 µM	87.7 µM	23.7 µM	> 100 µM	> 100 µM	34.4 µM	> 100 µM	> 100 µM	6.24 µM	48.1 µM	> 100 µM	7.48 µM	> 100 µM	> 100 µM	0.04 µM	48.81 µM	0.54 µM
O=C(/N=C(/NC(=O)c1cc2ccccc2s1)[Se]Cc1ccccc1)c1cc2ccccc2s1	37.9 µM	87.9 µM	62.9 µM	6.51 µM	> 100 µM	> 100 µM	14.9 µM	42.8 µM	70.6 µM	21 µM	49 µM	77 µM	30.5 µM	58.4 µM	86.3 µM	37.9 µM	87.9 µM	62.92 µM
COc1cc([C@@H]2c3cc4c(cc3[C@@H](O[C@@H]3O[C@@H]5CO[C@@H](C)O[C@H]5[C@H](O)[C@H]3O)[C@H]3COC(=O)[C@H]23)OCO4)cc(OC)c1O [ETOPOSIDE]	19.9 µM	–	> 100 µM	31.6 µM	> 100 µM	> 100 µM	12.6 µM	> 100 µM	> 100 µM	–	–	–	0.63 µM	3.98 µM	79.4 µM	–	–	–
O=C(/N=C(/NC(=O)c1ccco1)[Se]Cc1ccccc1)c1ccco1	8.8 µM	> 100 µM	58 µM	7.19 µM	89.1 µM	89.1 µM	9.53 µM	44.2 µM	80.6 µM	7.65 µM	39.5 µM	76.5 µM	30.5 µM	57.6 µM	84.8 µM	8.8 µM	> 100 µM	57.98 µM
O=C(/N=C(/NC(=O)c1ccno1)[Se]Cc1ccccc1)c1ccno1	7.8 µM	> 100 µM	> 100 µM	6.82 µM	> 100 µM	> 100 µM	20 µM	57.3 µM	94.7 µM	9.12 µM	58.9 µM	> 100 µM	53.1 µM	> 100 µM	> 100 µM	7.8 µM	> 100 µM	> 100 µM
C[Se]/C(=N\C(=O)c1c2ccccc2nc2ccccc12)NC(=O)c1c2ccccc2nc2ccccc12	73.9 µM	> 100 µM	> 100 µM	7.63 µM	> 100 µM	> 100 µM	27.2 µM	61 µM	94.8 µM	22.3 µM	52.4 µM	82.5 µM	41.3 µM	80.1 µM	> 100 µM	18.2 µM	88.31 µM	53.28 µM
CS/C(=N\C(=O)c1csc([N+](=O)[O-])c1)NC(=O)c1csc([N+](=O)[O-])c1	44.6 µM	> 100 µM	78.1 µM	51.8 µM	> 100 µM	> 100 µM	56.9 µM	98.7 µM	> 100 µM	63.4 µM	> 100 µM	> 100 µM	41.5 µM	82.5 µM	> 100 µM	1.55 µM	75.14 µM	21.35 µM
O=C(/N=C(/NC(=O)c1c2ccccc2nc2ccccc12)[Se]Cc1ccccc1)c1c2ccccc2nc2ccccc12	53.7 µM	> 100 µM	88.1 µM	26.9 µM	> 100 µM	> 100 µM	9.6 µM	44.5 µM	80.7 µM	30.4 µM	64.5 µM	98.5 µM	42.3 µM	77.4 µM	> 100 µM	53.7 µM	> 100 µM	88.14 µM
CC(=O)O[C@H]1C(=O)[C@@]2(C)[C@H]([C@H](OC(=O)c3ccccc3)[C@]3(O)C[C@H](OC(=O)[C@H](O)[C@@H](NC(=O)c4ccccc4)c4ccccc4)C(C)=C1C3(C)C)[C@]1(OC(C)=O)CO[C@@H]1C[C@@H]2O [PACLITAXEL]	0.003 µM	–	> 100 µM	0.003 µM	79.4 µM	79.4 µM	0.004 µM	15.8 µM	> 100 µM	–	–	–	0.004 µM	12.6 µM	> 100 µM	–	–	–
COc1cccc2c1C(=O)c1c(O)c3c(c(O)c1C2=O)C[C@@](O)(C(=O)CO)C[C@@H]3O[C@H]1C[C@H](N)[C@H](O)[C@H](C)O1 [DOXORUBICIN]	0.02 µM	–	5.01 µM	0.2 µM	25.4 µM	25.4 µM	0.1 µM	5.01 µM	19.9 µM	–	–	–	0.25 µM	3.16 µM	19.9 µM	–	–	–
CS/C(=N\C(=O)c1cnc2ccccc2c1)NC(=O)c1cnc2ccccc2c1	23.9 µM	> 100 µM	> 100 µM	> 100 µM	> 100 µM	> 100 µM	65.8 µM	> 100 µM	> 100 µM	57.6 µM	> 100 µM	> 100 µM	76.3 µM	> 100 µM	> 100 µM	0.5 µM	82.19 µM	42.17 µM
CN(Cc1cnc2nc(N)nc(N)c2n1)c1ccc(C(=O)N[C@@H](CCC(=O)O)C(=O)O)cc1 [METHOTREXATE]	0.06 µM	–	> 100 µM	0.04 µM	> 100 µM	0.03 µM	0.03 µM	> 100 µM	> 100 µM	–	–	–	0.1 µM	> 100 µM	> 100 µM	–	–	–
